# ChEMBL document CHEMBL1152746, “Inhibitors of adenosine consuming parasites through polymer-assisted solution phase synthesis of lipophilic 5'-amido-5'-deoxyadenosine derivatives” (Bioorg Med Chem, 2009)
# pIC50: −log10 of the molar value.
# Test system: Plasmodium falciparum
# Assay: Antiplasmodial activity against Plasmodium falciparum K1 as [3H]hypoxanthine uptake
# Assay type: functional, organism-based
# Conditions: K1, 72 h
# Procedure, shortened: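 Erythrocytic stages of chloroquine- and pyrimethamine-resistant K1 strain grown in washed human A+ red cells, 2.5% hematocrit, 0.3% parasitemia. Medium was hypoxanthine-free RPMI 1640 with HEPES, NaHCO3, neomycin and AlbuMAX. DMSO stocks (10 mg/mL) tested as serial doubling dilutions for 48 h at 37 °C under 4% CO2, 3% O2, 93% N2. [3H]hypoxanthine then added for 24 h, cells harvested onto filters, scintillation counted.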
row,Structure (SMILES),pIC50
1,O=C(CCCOc1ccccc1)NC[C@H]1O[C@@H](n2cnc3c(NCc4ccc(Oc5ccccc5)cc4)ncnc32)[C@H](O)[C@@H]1O,5.55
2,O=C(Cc1cccc2ccccc12)NC[C@H]1O[C@@H](n2cnc3c(NCc4ccc(Oc5ccccc5)cc4)ncnc32)[C@H](O)[C@@H]1O,6.52
3,O=C(NC[C@H]1O[C@@H](n2cnc3c(NCc4ccc(Oc5ccccc5)cc4)ncnc32)[C@H](O)[C@@H]1O)c1ccc2c(c1)[nH]c(=O)n2Cc1ccccn1,5.68
4,COc1cccc(CC(=O)NC[C@H]2O[C@@H](n3cnc4c(NCc5ccc(Oc6ccccc6)cc5)ncnc43)[C@H](O)[C@@H]2O)c1,5.47
5,O=C(NC[C@H]1O[C@@H](n2cnc3c(NCc4ccc(Oc5ccccc5)cc4)ncnc32)[C@H](O)[C@@H]1O)c1ccc2c(c1)[nH]c(=O)n2COc1ccccc1,5.48
6,CC(C)CCC(=O)NC[C@H]1O[C@@H](n2cnc3c(NCc4ccc(Oc5ccccc5)cc4)ncnc32)[C@H](O)[C@@H]1O,5.34
7,COCCCn1c(=O)[nH]c2cc(C(=O)NC[C@H]3O[C@@H](n4cnc5c(NCc6ccc(Oc7ccccc7)cc6)ncnc54)[C@H](O)[C@@H]3O)ccc21,6.05
8,O=C(CCCc1ccccc1)NC[C@H]1O[C@@H](n2cnc3c(NCc4ccc(Oc5ccccc5)cc4)ncnc32)[C@H](O)[C@@H]1O,5.59
9,O=C(NC[C@H]1O[C@@H](n2cnc3c(NCc4ccc(Oc5ccccc5)cc4)ncnc32)[C@H](O)[C@@H]1O)c1ccc2c(c1)ncn2Cc1cccc2ccccc12,5.66
10,CCCCCn1cnc2cc(C(=O)NC[C@H]3O[C@@H](n4cnc5c(NCc6ccc(Oc7ccccc7)cc6)ncnc54)[C@H](O)[C@@H]3O)ccc21,5.82
11,O=C(NC[C@H]1O[C@@H](n2cnc3c(NCc4ccc(Oc5ccccc5)cc4)ncnc32)[C@H](O)[C@@H]1O)c1ccc2c(c1)[nH]c(=O)n2CCC1=CCCCC1,5.54
12,CCN(CC)CCCC(C)Nc1ccnc2cc(Cl)ccc12 (stereo unspecified) [CHLOROQUINE],6.05

# Further lines, results first:
row,pIC50,Structure (SMILES)
1,5.48,O=C(NC[C@H]1O[C@@H](n2cnc3c(NCc4ccc(Oc5ccccc5)cc4)ncnc32)[C@H](O)[C@@H]1O)c1ccc(Oc2ccccc2)cc1
2,5.46,O=C(NC[C@H]1O[C@@H](n2cnc3c(NCc4ccc(Oc5ccccc5)cc4)ncnc32)[C@H](O)[C@@H]1O)c1cc(Cl)cc(Cl)c1
3,< 5.07,O=C(CCCc1c[nH]c2ccccc12)NC[C@H]1O[C@@H](n2cnc3c(NCc4ccc(Oc5ccccc5)cc4)ncnc32)[C@H](O)[C@@H]1O
4,5.37,CC(C)=CC(=O)NC[C@H]1O[C@@H](n2cnc3c(NCc4ccc(Oc5ccccc5)cc4)ncnc32)[C@H](O)[C@@H]1O
5,5.40,O=C(NC[C@H]1O[C@@H](n2cnc3c(NCc4ccc(Oc5ccccc5)cc4)ncnc32)[C@H](O)[C@@H]1O)c1ccc2c(c1)ncn2Cc1ccccn1
6,5.57,C=CCn1cnc2cc(C(=O)NC[C@H]3O[C@@H](n4cnc5c(NCc6ccc(Oc7ccccc7)cc6)ncnc54)[C@H](O)[C@@H]3O)ccc21
7,5.51,O=C(Cc1cccc(Cl)c1)NC[C@H]1O[C@@H](n2cnc3c(NCc4ccc(Oc5ccccc5)cc4)ncnc32)[C@H](O)[C@@H]1O
8,5.51,CCCCn1c(=O)[nH]c2cc(C(=O)NC[C@H]3O[C@@H](n4cnc5c(NCc6ccc(Oc7ccccc7)cc6)ncnc54)[C@H](O)[C@@H]3O)ccc21
9,5.59,COCCCn1cnc2cc(C(=O)NC[C@H]3O[C@@H](n4cnc5c(NCc6ccc(Oc7ccccc7)cc6)ncnc54)[C@H](O)[C@@H]3O)ccc21
